# Measured values reported in ChEMBL document CHEMBL1149098, “Design, synthesis, and evaluation of novel thienopyrrolizinones as antitubulin agents” (J Med Chem, 2004).
# How the values were obtained:
# L1210 [1] = assay: In vitro antiproliferative activity against L1210 cell line, activity expressed as growth inhibition; type: functional; details: Mus musculus
# How it was run: (§1)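 MTT proliferation assay. Adherent cells trypsinized and seeded at densities keeping controls in exponential growth. Drug exposure for four doubling times, at most 7 days. MTT (5 mg/mL stock) added for 4 h at 37 °C, formazan dissolved in DMSO, OD read at 540 nm. % growth from treated/control OD, tri- or hexaplicates averaged against log concentration. GI50 from linear regression on the linear zone.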
# A549 = assay: In vitro antiproliferative activity against A549 cell line; type: functional, Mus musculus; details: Homo sapiens; how it was run: as §1
# A2780 = assay: In vitro antiproliferative activity against A2780 cell line; type: functional, Mus musculus; details: Homo sapiens; how it was run: as §1
# B16 = assay: In vitro antiproliferative activity against B16 cell line; type: functional; details: Mus musculus; how it was run: as §1
# DU-145 = assay: In vitro antiproliferative activity against DU145 cell line; type: functional, Mus musculus; details: Homo sapiens; how it was run: as §1
# L1210 [2] = assay: In vitro antiproliferative activity against L1210 cell line; type: functional; details: Mus musculus; how it was run: as §1
# KB = assay: In vitro antiproliferative activity against KBA1 cell line; type: functional, Mus musculus; details: Homo sapiens; how it was run: as §1
# LS174T = assay: In vitro antiproliferative activity against LS174T cell line; type: functional, Mus musculus; details: Homo sapiens; how it was run: as §1
# L1210 [3] = assay: Compound was tested for percentage of L1210 cells accumulated in the G2 + M + 8N phase of the cell cycle at 0.5 uM; type: functional, Mus musculus
# How it was run: (§2)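 Flow cytometry of L1210 cells (2.5×10^5/mL) exposed to drug for 21 h (about two doubling times). Cells fixed in 70% ethanol, washed twice in PBS, then 30 min in PBS with 100 µg/mL RNAse and 25 µg/mL propidium iodide. 10 000 cells counted per sample. Reported as % of cells in G2 + M + 8N.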
# Mus musculus [4] = assay: In vivo anticancer activity against an ip P388 murine model after intraperitoneal administration of 100 mg/kg compound; type: functional
# How it was run: (§3)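 Female B6D2F1 mice, 4–6 weeks old, 20–22 g, inoculated ip with 10^6 P388 leukemia cells. Single ip or iv injection on day 1 at the listed dose (range 25–400 mg/kg). BCNU run as internal reference. Median survival of treated versus control mice gives T/C (%). Activity threshold set at T/C 125%.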
# Mus musculus [5] = assay: In vivo anticancer activity against an ip P388 murine model after intraperitoneal administration of 200 mg/kg compound; type: functional; how it was run: as §3
# Mus musculus [6] = assay: In vivo anticancer activity against an ip P388 murine model after intraperitoneal administration of 25 mg/kg compound; type: functional; how it was run: as §3
# Mus musculus [7] = assay: In vivo anticancer activity against an ip P388 murine model after intraperitoneal administration of 400 mg/kg compound; type: functional; how it was run: as §3
# Mus musculus [8] = assay: In vivo anticancer activity against an ip P388 murine model after intraperitoneal administration of 50 mg/kg compound; type: functional; how it was run: as §3
# Mus musculus [9] = assay: In vivo anticancer activity against an ip P388 murine model after intravenous administration of 100 mg/kg compound; type: functional; how it was run: as §3
# Mus musculus [10] = assay: In vivo anticancer activity against an ip P388 murine model after intravenous administration of 200 mg/kg compound; type: functional; how it was run: as §3
# Mus musculus [11] = assay: In vivo anticancer activity against an ip P388 murine model after intravenous administration of 25 mg/kg compound; type: functional; how it was run: as §3
# Mus musculus [12] = assay: In vivo anticancer activity against an ip P388 murine model after intravenous administration of 400 mg/kg compound; type: functional; how it was run: as §3
# Mus musculus [13] = assay: In vivo anticancer activity against an ip P388 murine model after intravenous administration of 50 mg/kg compound; type: functional; how it was run: as §3
# [14] = Inhibitory concentration against calf microtubule polymerization; type: functional, Bos taurus
# How it was run: (§4)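 Calf brain tubulin purified by three assembly–disassembly cycles, about 2–3 mg/mL in 0.1 M MES, 0.5 mM MgCl2, 2 mM EGTA, 1 mM GTP, pH 6.6. Assembly followed continuously by turbidimetry at 37 °C. IC50 is the concentration halving the maximum assembly rate of drug-free tubulin. Deoxypodophyllotoxin measured the same day as reference.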
# OVCAR-3 = assay: In vitro antiproliferative activity against OVCAR-3 cell line; type: functional, Mus musculus; details: Homo sapiens; how it was run: as §1
# P388 = assay: In vitro antiproliferative activity against P388 cell line; type: functional; details: Mus musculus; how it was run: as §1
# Tubulin = Tubulin (Bos taurus, UniProt Q6B856+Q862L2+Q862F3); assay: Inhibitory concentration against calf tubulin polymerization; type: protein assay; how it was run: as §4
# HT-29 = assay: In vitro antiproliferative activity against HT-29 cell line; type: functional, Mus musculus; details: Homo sapiens; how it was run: as §1
# L1210 [15] = assay: Compound was tested for percentage of L1210 cells accumulated in the G2 + M + 8N phase of the cell cycle at 50 uM; type: functional, Mus musculus; how it was run: as §2
# MDA-N = assay: Cytotoxicity against human breast MDA-N cell line; type: functional
# NCI-H522 = assay: Cytotoxicity against human NSCL NCI-H522 cell line; type: functional
# SW-620 = assay: Cytotoxicity against human colon SW-620 cell line; type: functional
# RXF 393 = assay: Cytotoxicity against human renal XF-393 cell line; type: functional
# PC-3 = assay: Cytotoxicity against human prostate PC-3 cell line; type: functional
# CCRF-CEM = assay: Cytotoxicity against human leukemia CCRF-CEM cell line; type: functional
# M14 [16] = assay: Cytotoxicity against human melanoma M-14 cell line; type: functional
# M14 [17] = assay: Cytotoxicity against human melanoma M-14 cell line from the NCI 60 tumoral cell line panel; type: functional
smiles,measurement,setting,value
COc1ccc(-c2csc3c2-n2cccc2C3=O)c(OC)c1OC,GI50,L1210 [1],36.4 µM
COc1ccc(-c2csc3c2-n2cccc2C3=O)cc1O,GI50,A549,0.045 µM
same,GI50,A2780,0.04 µM
same,GI50,B16,0.023 µM
same,GI50,DU-145,0.043 µM
same,GI50,L1210 [2],0.015 µM
same,GI50,L1210 [1],0.015 µM
same,GI50,KB,0.015 µM
same,GI50,LS174T,0.887 µM
same,Cells,L1210 [3],86%
same,T/C,Mus musculus [4],121%
same,T/C,Mus musculus [5],117%
same,T/C,Mus musculus [6],108%
same,T/C,Mus musculus [7],121%
same,T/C,Mus musculus [8],116%
same,T/C,Mus musculus [9],102%
same,T/C,Mus musculus [10],103%
same,T/C,Mus musculus [11],102%
same,T/C,Mus musculus [12],19%
same,T/C,Mus musculus [13],104%
same,IC50,[14],2.9 µM
same,GI50,OVCAR-3,0.031 µM
same,GI50,P388,0.021 µM
same,IC50,Tubulin,2.9 µM
same,GI50,HT-29,0.713 µM
O=C1c2scc(-c3ccc(O)cc3)c2-n2cccc21,GI50,L1210 [1],30.1 µM
COc1ccccc1-c1csc2c1-n1cccc1C2=O,GI50,L1210 [1],18.9 µM
same,Cells,L1210 [15],75%
O=C1c2scc(-c3ccccc3O)c2-n2cccc21,GI50,L1210 [1],3.7 µM
O=C1c2scc(-c3ccc(O)c(O)c3O)c2-n2cccc21,GI50,L1210 [1],12 µM
COc1ccc(-c2csc3c2-n2cccc2/C3=N/O)cc1,GI50,L1210 [1],34.3 µM
O=C1c2scc(-c3cccc(O)c3)c2-n2cccc21,GI50,L1210 [1],29 µM
O=C1c2cccc(-c3cccs3)c2-n2cccc21,GI50,L1210 [1],71.9 µM
COc1ccc(-c2cccc3c2-n2cccc2C3=O)cc1,GI50,L1210 [1],3 µM
O=C1c2scc(-c3ccccc3)c2-n2cccc21,GI50,MDA-N,15.8 µM
same,GI50,NCI-H522,12.6 µM
same,GI50,SW-620,15.8 µM
same,GI50,RXF 393,12.6 µM
same,GI50,PC-3,12.6 µM
same,GI50,CCRF-CEM,20 µM
same,GI50,M14 [16],20 µM
O=C1c2scc(-c3ccc(F)cc3)c2-n2cccc21,GI50,MDA-N,7.94 µM
same,GI50,NCI-H522,15.8 µM
same,GI50,SW-620,25.1 µM
same,GI50,RXF 393,25.1 µM
same,GI50,PC-3,31.6 µM
same,GI50,CCRF-CEM,31.6 µM
same,GI50,M14 [16],31.6 µM
O=C1c2sccc2-n2cccc21,GI50,L1210 [1],85 µM
COc1ccc(-c2csc3nc(O)c4cccn4c23)cc1OC,GI50,L1210 [1],> 100 µM
O=C1c2scc(-c3ccc(Cl)cc3)c2-n2cccc21,GI50,M14 [17],50.1 µM
same,GI50,MDA-N,7.94 µM
same,GI50,NCI-H522,3.16 µM
same,GI50,SW-620,100 µM
same,GI50,RXF 393,100 µM
same,GI50,PC-3,100 µM
same,GI50,CCRF-CEM,100 µM
COc1ccc(C2CC(=O)c3cccn32)cc1O (stereo not given),GI50,L1210 [1],25 µM
Oc1ccc(-c2csc3nc(O)c4cccn4c23)cc1O,GI50,L1210 [1],8.8 µM
COc1ccc(-c2csc3c2-n2cccc2C3=O)cc1OCc1ccccc1,GI50,L1210 [1],5.4 µM
